How the values were obtained:
Format in all cases: functional
Rattus norvegicus [1] = experiment: Dose required to reduce blood pressure by 30 mmHg after (po) administration in conscious spontaneously hypertensive rat
Procedure, shortened: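 Conscious male Okamoto-strain SHR (280-330 g, >180 mmHg) were given two to four oral doses beyond the 1 mg/kg screen. Mean arterial pressure was recorded directly via an aortic catheter in unrestrained rats. The ED30, the dose in µg/kg lowering pressure by 30 mmHg, came from linear regression of effect vs log dose.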

Rattus norvegicus [2] = experiment: Dose required to reduce mean blood pressure after 20 hr following (po) administration conscious spontaneously hypertensive rat
Rattus norvegicus [3] = experiment: Dose required to reduce mean blood pressure after 2 hr following (po) administration conscious spontaneously hypertensive rat
Rattus norvegicus [4] = experiment: Antihypertensive effect after 1 mg/kg (po) administration in conscious spontaneously hypertensive rat (over a time period of 0-210 minutes).
Procedure, shortened: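 Male Okamoto-strain SHR (280-330 g, blood pressure >180 mmHg), conscious and unrestrained, given 1 mg/kg orally as a screening dose. Mean arterial pressure was recorded directly and continuously via an aortic catheter from 1 h before to 3.5 h after dosing. The effect is the mean of the maximum individual changes over 3.5 h; N ≥ 3.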

[5] = Ratio of ED30(20h) to ED30(2h) was determined
Rattus norvegicus [6] = experiment: Dose required to reduce mean blood pressure was determined after 20h following(po) administration in conscious spontaneously hypertensive rat
Rattus norvegicus [7] = experiment: Dose required to reduce mean blood pressure was determined after 2 hr following(po) administration in conscious spontaneously hypertensive rat

Structure (SMILES) | ED30 (Rattus norvegicus [1]) | ED30 (Rattus norvegicus [2]) | ED30 (Rattus norvegicus [3]) | Max fall in blood pressure (Rattus norvegicus [4]) | Ratio [5] | ED30 (Rattus norvegicus [6]) | ED30 (Rattus norvegicus [7])
CC1(C)C=C(n2cc(N)ccc2=O)c2cc(C#N)ccc2O1 | 0.206 mg/kg | 1.61 mg/kg | 0.341 mg/kg | 94 mmHg | 4.7 | – | –
CC1(C)Oc2ccc(C#N)cc2[C@]2(n3ccccc3=O)O[C@H]12 | 0.202 mg/kg | – | – | 69 mmHg | – | – | –
CC1(C)Oc2ccc(C#N)cc2C(n2ccncc2=O)[C@@H]1O (some centres undefined) | 0.01 mg/kg | 1.29 mg/kg | 0.291 mg/kg | 75 mmHg | 4.4 | – | –
CC(=O)O[C@H]1[C@H](n2ccccc2=O)c2cc(C#N)ccc2OC1(C)C | 0.106 mg/kg | 0.405 mg/kg | 0.112 mg/kg | 89 mmHg | 3.6 | – | –
CC1(C)C=C(n2ccncc2=O)c2cc(C#N)ccc2O1 | 0.022 mg/kg | 0.357 mg/kg | 0.038 mg/kg | 105 mmHg | 9.4 | – | –
CC1(C)Oc2ccc(C#N)cc2[C@H](N2CCCC2=O)[C@H]1O [(-)-CROMAKALIM] | 0.11 mg/kg | 0.603 mg/kg | 0.131 mg/kg | 78 mmHg | 4.6 | – | –
CC1(C)Oc2ccc(C#N)cc2[C@@H](n2ccccc2=O)[C@@H]1O [EMAKALIM] | 0.05 mg/kg | – | – | 108 mmHg | 3.1 | 0.138 mg/kg | 0.045 mg/kg
COC(=N)c1ccc2c(c1)C(N1CCCC1=O)[C@H](O)C(C)(C)O2 (some centres undefined) | 0.083 mg/kg | – | – | 76 mmHg | – | – | –
CC1(C)Oc2ccc(C#N)cc2[C@@H](n2ccccc2=O)[C@@H]1OC=O | 0.03 mg/kg | 0.416 mg/kg | 0.067 mg/kg | 101 mmHg | 6.2 | – | –
COc1ccn(C2=CC(C)(C)Oc3ccc(C#N)cc32)c(=O)c1 | 0.066 mg/kg | – | – | 113 mmHg | – | – | –
CC(=O)c1ccc2c(c1)C(n1ccccc1=O)=CC(C)(C)O2 | 0.025 mg/kg | 0.546 mg/kg | 0.074 mg/kg | 130 mmHg | 7.4 | – | –
CC1(C)Oc2ccc([N+](=O)[O-])cc2[C@@H](n2ccccc2=O)[C@@H]1O | 0.024 mg/kg | – | – | 113 mmHg | 25.2 | 0.884 mg/kg | 0.035 mg/kg
COc1ccn([C@@H]2c3cc(C#N)ccc3OC(C)(C)[C@H]2O)c(=O)c1 | 0.197 mg/kg | – | – | 73 mmHg | – | – | –
CC1(C)Oc2ccc([N+](=O)[O-])cc2[C@]2(n3ccccc3=O)O[C@H]12 | 0.06 mg/kg | – | – | 118 mmHg | – | – | –
CC1(C)C=C(n2ccccc2=O)c2cc(C#N)ccc2O1 [BIMAKALIM] | 0.01 mg/kg | 0.186 mg/kg | 0.036 mg/kg | 142 mmHg | 5.2 | – | –
CC1(C)C=C(n2ccccc2=O)c2cc(Br)ccc2O1 | 0.11 mg/kg | 1.27 mg/kg | 0.069 mg/kg | 131 mmHg | 18.4 | – | –
COC(=O)c1ccc2c(c1)C(n1ccccc1=O)=CC(C)(C)O2 | 0.202 mg/kg | 2.06 mg/kg | 0.573 mg/kg | 98 mmHg | 3.6 | – | –
CC1(C)Oc2ccc(C#N)cc2C(n2ncccc2=O)[C@@H]1O (some centres undefined) | 0.036 mg/kg | 0.082 mg/kg | 0.045 mg/kg | 77 mmHg | 1.8 | – | –
CC1(C)Oc2ccc([N+](=O)[O-])cc2[C@@H](n2ccccc2=O)[C@@H]1OC=O | 0.074 mg/kg | – | – | 129 mmHg | – | – | –
CC1(C)C=C(n2ccccc2=O)c2cc([N+](=O)[O-])ccc2O1 | 0.00083 mg/kg | 0.102 mg/kg | 0.0007 mg/kg | 140 mmHg | 146 | – | –
CCOc1ccn(C2=CC(C)(C)Oc3ccc(C#N)cc32)c(=O)c1 | 0.017 mg/kg | > 1 mg/kg | 0.137 mg/kg | 136 mmHg | > 7.3 | – | –
CC1(C)CC(n2ccccc2=O)c2cc(C#N)ccc2O1 (centres undefined) | 0.15 mg/kg | – | – | 92 mmHg | – | – | –
CC1(C)Oc2ccc(C#N)cc2C(N2N=CCCC2=O)[C@@H]1O (some centres undefined) | 0.211 mg/kg | 0.148 mg/kg | 0.056 mg/kg | 63 mmHg | 2.6 | – | –
